In ChEMBL document CHEMBL1135994, “Potent, novel in vitro inhibitors of the Pseudomonas aeruginosa deacetylase LpxC” (J Med Chem, 2002):

Molecular target: T1, UDP-3-O-acyl-N-acetylglucosamine deacetylase (Pseudomonas aeruginosa (strain ATCC 15692 / PAO1 / 1C / PRS 101 / LMG12228), UniProt P47205)
T1 sequence (P47205 whole entry): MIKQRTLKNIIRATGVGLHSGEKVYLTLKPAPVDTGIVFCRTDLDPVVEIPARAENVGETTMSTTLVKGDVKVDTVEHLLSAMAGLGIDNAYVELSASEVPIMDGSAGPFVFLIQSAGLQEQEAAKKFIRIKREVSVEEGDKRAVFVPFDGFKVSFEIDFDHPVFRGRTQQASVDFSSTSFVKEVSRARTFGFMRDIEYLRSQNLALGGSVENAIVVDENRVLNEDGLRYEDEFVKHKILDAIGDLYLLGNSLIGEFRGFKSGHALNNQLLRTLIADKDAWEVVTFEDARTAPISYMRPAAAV
Experiment: Inhibition of Pseudomonas aeruginosa UDP-3-O-acyl-N-acetylglucosamine Deacetylase (LpxC) in vitro.
Procedure, shortened: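 Purified recombinant P. aeruginosa LpxC (IPTG-induced, zinc-reconstituted) at 2 nM incubated with 150 nM [3H-acetyl]-UDP-3-O-(R-3-hydroxydecanoyl)-GlcNAc for 90 min at room temperature (22 °C). Buffer is sodium phosphate pH 7.5 with 1 mg/mL BSA. Stopped with activated charcoal suspension. Released [3H]-acetate in the clarified supernatant counted by scintillation. 5 mM EDTA controls define nonspecific tritium release. IC50 determined.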

Compared with `CC(=O)Nc1ccc(C2=NC(C(=O)NO)CO2)cc1` (stereo not drawn), `CC(=O)c1ccc(C2=NC(C(=O)NO)CO2)cc1` (stereo not drawn) is lower in IC50: greater than 30 µM for the first, 18 µM for the second. The second is the more potent here.

First: COc1c(F)cc(C2=NC(C(=O)NO)CO2)cc1Br (stereo not drawn)
Second: O=C(NO)C1COC(c2ccc(F)c(Br)c2)=N1 (stereo not drawn)
The IC50 of the first is 1.8-fold higher: 9 µM for the first, 4.9 µM for the second. The second is the more potent here.

Going from `Cc1ccc(C2=NC(C(=O)NO)CCO2)cc1` (stereo not drawn) to `Cc1ccc(C2=NC(C(=O)NO)CO2)cc1` (stereo not drawn), the IC50 falls from greater than 50 µM to 20 µM. The second is the more potent here.

Going from `O=C(NO)C1COC(c2ccc(OCc3cccc(C(F)(F)F)c3)c(F)c2)=N1` (stereo not drawn) to `O=C(NO)C1COC(c2ccc(OCc3ccccc3C(F)(F)F)c(F)c2)=N1` (stereo not drawn), the IC50 rises from 0.84 µM to 9.6 µM (11-fold).

Going from `O=C(NO)C1CSC(c2ccc(OC(F)(F)F)cc2)=N1` (stereo not drawn) to `O=C(NO)C1COC(c2ccc(OC(F)(F)F)cc2)=N1` (stereo not drawn), the IC50 falls from 21.7 µM to 5 µM (4.3-fold).

Compared with `CCCc1cc(C(=O)NC(CO)C(=O)NO)cc(OC(F)(F)F)c1OC` (stereo not drawn), `C=CCOc1ccc(C(=O)NC(CO)C(=O)NO)cc1OC(F)(F)F` (stereo not drawn) is lower in IC50: greater than 50 µM for the first, 7.5 µM for the second.

First: O=C(NO)C1CCOC(c2cc3cc(F)ccc3[nH]2)=N1 (stereo not drawn)
Second: O=C(NO)C1COC(c2cc3cc(F)ccc3[nH]2)=N1 (stereo not drawn)
The IC50 of the first is 20-fold higher: 31.2 µM for the first, 1.6 µM for the second.

First: CC(C)=CCOc1ccc(C2=NC(C(=O)NO)CO2)cc1OC(F)(F)F (stereo not drawn)
Second: C=CCOc1ccc(C2=NC(C(=O)NO)CO2)cc1OC(F)(F)F (stereo not drawn)
The IC50 of the first is 1.6-fold higher: 0.19 µM for the first, 0.12 µM for the second.

Compared with `CCCc1cc(C2=NC(C(=O)NO)CS2)cc(OC(F)(F)F)c1OC` (stereo not drawn), `CCCc1cc(C2=NC(C(=O)NO)CO2)cc(OC(F)(F)F)c1OC` (stereo not drawn) is 36-fold lower in IC50: 17.8 µM for the first, 0.5 µM for the second. The second is the more potent here.

Compared with `O=C(NO)C1COC(c2ccc(OC(F)(F)F)c(Cl)c2)=N1` (stereo not drawn), `COc1ccc(C2=NC(C(=O)NO)CO2)cc1OC(F)(F)F` (stereo not drawn) is 190-fold lower in IC50: 30 µM for the first, 0.16 µM for the second. The second is the more potent here.

First: O=C(NO)C1COC(c2ccc([N+](=O)[O-])cc2)=N1 (stereo not drawn)
Second: O=C(NO)C1COC(c2ccc(Br)cc2)=N1 (stereo not drawn)
The IC50 of the first is 2-fold higher: 5.4 µM for the first, 2.7 µM for the second. The second is the more potent here.

First: CCOc1cc(C(=O)NC(CO)C(=O)NO)ccc1F (stereo not drawn)
Second: O=C(NC(CO)C(=O)NO)c1ccc(F)cc1 (stereo not drawn)
The IC50 of the first is lower: 46 µM for the first, greater than 50 µM for the second.

First: C=CCOc1ccc(C2=NC(C(=O)NO)CO2)cc1F (stereo not drawn)
Second: C=CCOc1ccc(C2=NC(C(=O)NO)CO2)cc1C(F)(F)F (stereo not drawn)
The IC50 of the first is 1.6-fold lower: 1.4 µM for the first, 2.2 µM for the second.

`Cc1c(C2=NC(C(=O)NO)CO2)cnn1-c1ccccc1` (stereo not drawn) and `O=C(NO)C1COC(c2cnn(-c3ccccc3)c2C(F)(F)F)=N1` (stereo not drawn) cannot be ordered by IC50: greater than 30 µM for the first, greater than 30 µM for the second.

Compared with `O=C(NO)C1COC(c2cccc(OC(F)(F)F)c2)=N1` (stereo not drawn), `O=C(NO)C1COC(c2cccc(C(F)(F)F)c2)=N1` (stereo not drawn) is 2.4-fold lower in IC50: 6 µM for the first, 2.5 µM for the second.

`CN(C)c1ccc(C2=NC(C(=O)NO)CO2)cc1` (stereo not drawn) and `O=C(NO)C1COC(c2ccc(F)cc2)=N1` (stereo not drawn) are within 1.5-fold of each other in IC50: 4.9 µM for the first, 6 µM for the second.

First: O=C(NO)C1CCOC(c2ccc(F)c(C(F)(F)F)c2)=N1 (stereo not drawn)
Second: O=C(NO)C1COC(c2ccc(F)c(C(F)(F)F)c2)=N1 (stereo not drawn)
The IC50 of the first is 16-fold higher: 21.2 µM for the first, 1.3 µM for the second.

`CCCCn1nc2ccccc2c1C1=NC(C(=O)NO)CO1` (stereo not drawn) and `CCCCn1nc(C2=NC(C(=O)NO)CO2)c2ccccc21` (stereo not drawn) are within 1.5-fold of each other in IC50: 12 µM for the first, 10 µM for the second.

Going from `Cc1c(C2=NC(C(=O)NO)CS2)cnn1-c1ccccc1` (stereo not drawn) to `Cc1ccc(C2=NC(C(=O)NO)CS2)cc1` (stereo not drawn), the IC50 falls from greater than 60 µM to 38.5 µM.

First: C=CCc1c(C)c(C2=NC(C(=O)NO)CO2)cc(F)c1OC (stereo not drawn)
Second: CCOc1cc(C2=NC(C(=O)NO)CO2)ccc1F (stereo not drawn)
The IC50 of the first is 3.3-fold higher: 3.3 µM for the first, 1 µM for the second.

Compared with `O=C(NO)C1COC(c2ccccc2OC(F)(F)F)=N1` (stereo not drawn), `O=C(NO)C1COC(c2ccc(C(F)(F)F)cc2)=N1` (stereo not drawn) is lower in IC50: greater than 10 µM for the first, 7.8 µM for the second. The second is the more potent here.

First: CCCCCCCOc1ccc(C2=NC(C(=O)NO)CO2)cc1 (stereo not drawn)
Second: C=CCCOc1ccc(C2=NC(C(=O)NO)CO2)cc1 (stereo not drawn)
The IC50 of the first is higher: greater than 30 µM for the first, 5.6 µM for the second. The second is the more potent here.

Going from `O=C(NO)C1COC(c2[nH]nc3ccccc23)=N1` (stereo not drawn) to `O=C(NO)C1COC(c2[nH]c3ccc(F)cc3c2Cl)=N1` (stereo not drawn), the IC50 falls from 5.5 µM to 0.3 µM (18-fold).

First: Cc1ccc(C(=O)NC(CO)C(=O)NO)cc1 (stereo not drawn)
Second: C=CCCOc1ccc(C(=O)NC(CO)C(=O)NO)cc1 (stereo not drawn)
The IC50 of the first is higher: greater than 50 µM for the first, 3.9 µM for the second.

`O=C(NO)C1COC(c2ccc(OCc3cccc(F)c3)c(OC(F)(F)F)c2)=N1` (stereo not drawn) and `C=CCCOc1ccc(C2=NC(C(=O)NO)CO2)cc1OC(F)(F)F` (stereo not drawn) are within 1.5-fold of each other in IC50: 0.25 µM for the first, 0.35 µM for the second.

Compared with `O=C(NO)C1COC(c2ccc(OCc3cccc([N+](=O)[O-])c3)cc2)=N1` (stereo not drawn), `O=C(NO)C1COC(c2ccc(COc3cccc([N+](=O)[O-])c3)cc2)=N1` (stereo not drawn) is 1.8-fold lower in IC50: 1 µM for the first, 0.56 µM for the second.

`CCCc1cc(C2=NC(C(=O)NO)CO2)ccc1F` (stereo not drawn) and `Cc1cc(C2=NC(C(=O)NO)CO2)ccc1F` (stereo not drawn) are within 1.5-fold of each other in IC50: 0.96 µM for the first, 1.2 µM for the second.

Compared with `O=C(NO)C1COC(c2ccc(O)cc2)=N1` (stereo not drawn), `O=C(NO)C1COC(c2ccc(I)cc2)=N1` (stereo not drawn) is lower in IC50: greater than 30 µM for the first, 5.5 µM for the second. The second is the more potent here.

Compared with `O=C(NO)C1COC(c2ccc(C(F)(F)F)nc2)=N1` (stereo not drawn), `O=C(NO)C1COC(c2cc(F)cc(C(F)(F)F)c2)=N1` (stereo not drawn) is 2.5-fold higher in IC50: 10 µM for the first, 25 µM for the second.

First: CCCc1ccc(-c2ccc(C3=NC(C(=O)NO)CO3)cc2)cc1 (stereo not drawn)
Second: CCCCc1ccc(C2=NC(C(=O)NO)CO2)cc1 (stereo not drawn)
The IC50 of the first is 26-fold lower: 0.28 µM for the first, 7.3 µM for the second. The first is the more potent here.

`C=CCCOc1ccc(C2=NC(C(=O)NO)CS2)cc1` (stereo not drawn) and `O=C(NO)C1CSC(c2ccc(F)cc2)=N1` (stereo not drawn) are within 1.5-fold of each other in IC50: 58.7 µM for the first, 62.5 µM for the second.

Compound `O=C(NC(CO)C(=O)NO)c1n[nH]c2ccccc12` (stereo not drawn) has an IC50 of 13 µM.
